How the values were obtained:
Mus musculus [1] = assay: Antinociceptive activity against acetic acid-induced writhing in sc dosed KM mouse for 30 mins; assay type: functional; conditions: 0.5 h
Outline: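 Mice, half male and half female, 8 per group, in cages at 23 ± 2 °C, 40–60% humidity and a 12 h light/dark cycle. Compounds were dissolved in 10% Tween-80 (aq) as twofold serial dilutions and given sc as a single 0.2 mL dose, with vehicle control. After 20 min, 0.2 mL of 0.7% acetic acid was given ip. Writhes were counted for 30 min. ED50 reported with 95% C.L.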

Mus musculus [2] = species on record: Mus musculus; assay: Toxicity in KM mouse assessed as moderate pain producing potency for 30 mins by wiping test; assay type: organism-based; conditions: in vivo, 0.5 h
Outline: (§1)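 Eye-drop test. Twofold dilutions were dropped into the right eye, with vehicle in the left eye as control. Protective movements (scratching, wiping the eye with the foreleg) were counted for 30 min. Six animals per concentration, half male and half female. A dose–response curve was built from group means, and MPP was taken as the concentration giving 32 scratches.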

Mus musculus [3] = species on record: Mus musculus; assay: Toxicity in KM mouse assessed as number of protective movements for 30 mins by wiping test; assay type: organism-based; conditions: in vivo, 0.5 h; outline: as §1
Mus musculus [4] = species on record: Mus musculus; assay: Toxicity in KM mouse assessed as relative pungent potency for 30 mins by wiping test relative to capsaicin; assay type: organism-based; conditions: in vivo, 0.5 h
Outline: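 RPP was derived from MPP values read off the eye-drop dose–response curve (movements counted for 30 min, 6 animals per concentration). It was scaled to the pain-producing potency of capsaicin, set as 1000.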

Mus musculus [5] = assay: Antinociceptive activity against acetic acid-induced writhing in sc dosed KM mouse for 30 mins relative to indomethacin; assay type: functional
Outline: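 Writhing ED50 from sc dosing (8 mice per group, 10% Tween-80 vehicle, 0.7% acetic acid ip 20 min after dosing, writhes counted for 30 min) expressed as a potency ratio relative to indomethacin run in parallel.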

SMILES	ED50 (Mus musculus [1]) [mg/kg]	Activity (Mus musculus [2])	Activity (Mus musculus [3])	Activity (Mus musculus [4])	Ratio (Mus musculus [5])
CCCCCCCCCC(=O)OCc1ccc(OCC)c(OC)c1	3.92	Non-toxic	4	Non-toxic	2.57
CCCCCCCCCC(=O)OCc1ccc(OCCCC)c(OC)c1	3.16	Non-toxic	8	Non-toxic	3.19
CCCCCCCCCC(=O)OCc1ccc(O)c(OC)c1 [VANILLYL DECANOATE]	15.6	Non-toxic	25	Non-toxic	0.65
COc1cc(CNC(=O)CCCC/C=C/C(C)C)ccc1O [CAPSAICIN]		0.099 mg/mL			
CCCCCCCCCC(=O)OCc1ccc(OCCCCCC)c(OC)c1	1.84	Non-toxic	11	Non-toxic	5.89
CCCCCCCC(=O)OCc1ccc(O)c(OC)c1 [VANILLYL CAPRYLATE]	12.6	Non-toxic	28	Non-toxic	0.8
COc1ccc2c(c1)c(CC(=O)O)c(C)n2C(=O)c1ccc(Cl)cc1 [INDOMETHACIN]					1
CCCCCCCCCCCC(=O)OCc1ccc(O)c(OC)c1 [VANILLYL LAURATE]	19.4	Non-toxic	22	Non-toxic	0.52

— ChEMBL document CHEMBL1153572, “Synthesis and antinociceptive activity of capsinoid derivatives” (Eur J Med Chem, 2009)
